The values that follow come from the RNAGym collection of RNA variant scans (doi:10.1002/anie.201605470).

B1: Osa-1-4 twister ribozyme (parent)
chain: CCGCCUAACACUGCCAAUGCCGGUCCCAAGCCCGGAUAAAAGUGGAGGGGGCGG

In this data set the parent is B1. In words: self-cleavage, relative activity (ratio to wild type); higher = more cleavage; co-transcriptional. A digest of the protocol:
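The 48 positions downstream of the cleavage site in a DNA template for a 54-nucleotide Oryza sativa twister ribozyme carried 97 % wild-type base and 1 % of each other base. After in vitro transcription (2 h, 37 °C) with co-transcriptional self-cleavage, the RNA was reverse-transcribed with a template-switching oligonucleotide, PCR-amplified and deep-sequenced. Relative activity is the fraction cleaved, judged by reads with or without upstream sequence and normalised to wild type.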
Consider C31A C32A, for which the self-cleavage was 0.04.

Turning to C31A C32U, the self-cleavage was found to be 0.01. To C31U U43C belongs 0.08.

Consider C31U U43A, for which the self-cleavage was determined as 0.17.

As to C31U U43G, the self-cleavage came out at 0.1. For C31U the value was 0.97. To C31A belongs 0.04. To C31G belongs 0.11; to C32A G47A, 0.04; to C32A G47C, 0.03. Consider C32A G47U, for which the self-cleavage came to 0.04.

On to C31G G51U, for which the self-cleavage stood at 0.05. Turning to C31G G51C, the self-cleavage was 0.04. For C31G G51A the value was 0.08. For C31A G44C, the self-cleavage is 0.03. To C31A G44U belongs 0.03; to C31A G44A, 0.04. C31G G35U: the self-cleavage worked out at 0.12. On to C31G G35C, for which the self-cleavage stood at 0.04. To C31G G35A belongs 0.15.

Regarding C31U G34C, the self-cleavage stood at 0.24. Take C31U G34U: the self-cleavage worked out at 0.56.

For C31U G34A, the self-cleavage was found to be 0.42.

Consider C32A C9G, for which the self-cleavage was 0.06. To C32A C9U belongs 0.05. For C32A C9A the value was 0.05; for C32A G13A, 0.01. For the variant C32A G13C, the self-cleavage was 0.01. For C32A G13U, the self-cleavage turned out to be 0.01. Consider C31A G54U, for which the self-cleavage was 0.05. For C31A G54A the value was 0.04; for C31A G54C, 0.04. To C32A G50U belongs 0.08.

For C32A G50A, the self-cleavage came to 0.05.

With C32A G50C, the self-cleavage is 0.07. As for C31A U12G, the self-cleavage stood at 0.04.

As to C31A U12C, the self-cleavage is 0.02. To C31A U12A belongs 0.04; to C32A G53C, 0.02. As for C32A G53U, the self-cleavage came to 0.05.

Turning to C32A G53A, the self-cleavage amounted to 0.08.

As for C31G G23C, the self-cleavage turned out to be 0.11.

On to C31G G23U, for which the self-cleavage was determined as 0.03. C31G G23A: the self-cleavage is 0.06.

As for C31A G23C, the self-cleavage was found to be 0.02. For C31A G23U the value was 0.02. To C31A G23A belongs 0.03; to C31G G34U, 0.08; to C31G G34A, 0.11. For C31G G34C the value was 0.1. As to C31G G22C, the self-cleavage is 0.04. In the case of C31G G22A, the self-cleavage was 0.11.

In the case of C31G G22U, the self-cleavage worked out at 0.05. To C31G C32G belongs 0.1. Consider C31G C32U, for which the self-cleavage amounted to 0.04. Take C31G C32A: the self-cleavage was determined as 0.02. As for C31A C9A, the self-cleavage is 0.02. For C31A C9G the value was 0.04; for C31A C9U, 0.03; for C31G C9A, 0.03. For C31G C9G the value was 0.23; for C31G C9U, 0.06; for C31G C33U, 0.06. For C31G C33G the value was 0.03; for C31G C33A, 0.04. Consider C31A G42C, for which the self-cleavage was found to be 0.02. To C31A G42U belongs 0.01.

C31A G42A: the self-cleavage is 0.03. To C32A C33G belongs 0.03; to C32A C33U, 0.05. For C32A C33A, the self-cleavage stood at 0.07. To G30U U37C belongs 0.04; to G30U U37G, 0.04; to G30U U37A, 0.02. For C31U C52A the value was 0.57; for C31U C52U, 0.96; for C31U C52G, 0.75. As for C32G C52U, the self-cleavage stood at 0.2. For C32G C52A the value was 0.12. In the case of C32G C52G, the self-cleavage was found to be 0.16. For C31A G30C the value was 0.03; for C31A G30U, 0.01. As to C31A G30A, the self-cleavage is 0.02. For C32A C52U the value was 0.18; for C32A C52G, 0.1; for C32A C52A, 0.1. For C31A G34U the value was 0.04; for C31A G34C, 0.04. For C31A G34A the value was 0.05; for C31G G30A, 0.04. C31G G30U: the self-cleavage turned out to be 0.04. To C31G G30C belongs 0.03; to C32A G44U, 0.08.

As for C32A G44C, the self-cleavage is 0.07. C32A G44A: the self-cleavage worked out at 0.06.

Consider C31G U37A, for which the self-cleavage worked out at 0.12. For C31G U37G the value was 0.14; for C31G U37C, 0.09; for C32A G30C, 0.03. Consider C32A G30A, for which the self-cleavage turned out to be 0.02. To C32A G30U belongs 0.02; to C31U G51U, 0.13. For C31U G51C the value was 0.06; for C31U G51A, 0.29; for C32G G13C, 0.02.

As for C32G G13U, the self-cleavage was 0.01.

Consider C32G G13A, for which the self-cleavage amounted to 0.04. For C31A G19A the value was 0.04; for C31A G19U, 0.02. For the variant C31A G19C, the self-cleavage was 0.02. For C31U C32G the value was 0.08. For C31U C32U the value was 0.09; for C31U C32A, 0.05; for C31G G47A, 0.04.

Regarding C31G G47C, the self-cleavage is 0.03. For C31G G47U the value was 0.04; for C31A G51C, 0.02; for C31A G51U, 0.04. In the case of C31A G51A, the self-cleavage is 0.04. For C31U U18C the value was 0.87; for C31U U18A, 0.9; for C31U U18G, 0.82. For C31A G49C the value was 0.01. For C31A G49U the value was 0.02. As to C31A G49A, the self-cleavage was 0.02.

Regarding C31A C33U, the self-cleavage was determined as 0.03.

For the variant C31A C33G, the self-cleavage was 0.02. To C31A C33A belongs 0.05; to C32A U24C, 0.04. For the variant C32A U24G, the self-cleavage worked out at 0.02. As for C32A U24A, the self-cleavage was 0.06. To C32A G34A belongs 0.06; to C32A G34U, 0.05. For C32A G34C the value was 0.08. To C31U G42U belongs 0.03; to C31U G42A, 0.09.

With C31U G42C, the self-cleavage is 0.07. For C31G G42U the value was 0.02; for C31G G42C, 0.05. For C31G G42A the value was 0.1; for C31A G47A, 0.02; for C31A G47U, 0.02. To C31A G47C belongs 0.02; to C31U U24A, 0.02; to C31U U24C, 0.05. For the variant C31U U24G, the self-cleavage came to 0.03. To C31G G49U belongs 0.03. Regarding C31G G49A, the self-cleavage is 0.05. To C31G G49C belongs 0.03.

Regarding C31U G45C, the self-cleavage was determined as 0.04. For the variant C31U G45U, the self-cleavage was found to be 0.04. For C31U G45A the value was 0.04. To C31U G48C belongs 0.05. For C31U G48A the value was 0.05; for C31U G48U, 0.04; for C31A G53U, 0.03. C31A G53C: the self-cleavage is 0.01. For C31A G53A the value was 0.04; for C31G G44U, 0.05; for C31G G44A, 0.08. For C31G G44C the value was 0.07; for C31A U24C, 0.02; for C31A U24G, 0.01. For C31A U24A the value was 0.02. For the variant C31A G22C, the self-cleavage came to 0.02.

Regarding C31A G22A, the self-cleavage was 0.04. For the variant C31A G22U, the self-cleavage came out at 0.04.
